Test results from ChEMBL document CHEMBL3856268 (J Med Chem, 2016).
Calls of active or inactive are those of the source. No cut-off for these calls is given here.

Columns and labels:
[1] = molecular target: T1, NAD-dependent protein deacetylase sirtuin-1 (Homo sapiens) (UniProt Q96EB6); experiment: Inhibition of 50 nM N-terminal His6-tagged recombinant human SIRT1 expressed in Escherichia coli at 100 uM using RHKK(Ac)W-NH2 as substrate after 30 mins by UV detection-based HPLC method
T1 sequence (whole entry): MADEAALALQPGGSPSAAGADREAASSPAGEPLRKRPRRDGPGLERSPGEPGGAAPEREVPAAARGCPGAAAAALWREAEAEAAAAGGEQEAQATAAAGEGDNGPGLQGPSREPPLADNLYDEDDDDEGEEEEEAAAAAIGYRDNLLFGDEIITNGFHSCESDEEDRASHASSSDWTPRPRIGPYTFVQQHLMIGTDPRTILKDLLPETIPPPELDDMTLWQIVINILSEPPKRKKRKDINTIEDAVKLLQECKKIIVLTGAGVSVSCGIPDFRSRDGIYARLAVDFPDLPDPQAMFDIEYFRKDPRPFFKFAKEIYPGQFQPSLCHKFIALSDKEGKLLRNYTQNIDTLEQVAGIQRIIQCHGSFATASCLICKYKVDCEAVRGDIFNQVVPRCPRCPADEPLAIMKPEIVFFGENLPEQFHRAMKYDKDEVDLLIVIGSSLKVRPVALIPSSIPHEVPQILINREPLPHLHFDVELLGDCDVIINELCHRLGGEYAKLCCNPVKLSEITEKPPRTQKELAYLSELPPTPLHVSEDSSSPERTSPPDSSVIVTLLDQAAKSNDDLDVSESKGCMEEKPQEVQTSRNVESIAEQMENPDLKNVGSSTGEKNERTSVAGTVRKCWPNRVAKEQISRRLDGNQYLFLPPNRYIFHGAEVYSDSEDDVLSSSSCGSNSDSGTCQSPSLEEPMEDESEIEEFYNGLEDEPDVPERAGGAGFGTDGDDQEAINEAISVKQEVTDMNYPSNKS
Outline: (§1)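 SIRT1 (Sigma stock ~6 μM, 10% glycerol, no BSA) freshly diluted in 50 mM Tris-HCl/Tris pH 8.0. Mixture: 200 μM NAD+, 100 μM RHKK(Ac)W-NH2, 1% DMSO, optional additive (Triton X-100 0.01% v:v; BSA 1 mg/mL). Reaction started by enzyme without preincubation, run at 37 °C with conversion kept at 1–10% (30 min at 50 nM, 1 h at 25 nM, 5–10 min at 250 nM). Read-out: C18 HPLC, UV 220 nm, percent conversion from peak areas.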

[2] = molecular target: T1, NAD-dependent protein deacetylase sirtuin-1 (Homo sapiens); experiment: Activation of 25 nM N-terminal His6-tagged recombinant human SIRT1 expressed in Escherichia coli at 100 uM using RHKK(Ac)W-NH2 as substrate after 1 hr in presence of 0.01% TX-100 by UV detection-based HPLC method relative to control; outline: as §1
[3] = molecular target: T1, NAD-dependent protein deacetylase sirtuin-1 (Homo sapiens); experiment: Activation of 50 nM N-terminal His6-tagged recombinant human SIRT1 expressed in Escherichia coli at 100 uM using RHKK(Ac)W-NH2 as substrate after 30 mins in presence of 0.01% TX-100 by UV detection-based HPLC method relative to control; outline: as §1
[4] = molecular target: T1, NAD-dependent protein deacetylase sirtuin-1 (Homo sapiens); details: 1 uM
[5] = molecular target: T1, NAD-dependent protein deacetylase sirtuin-1 (Homo sapiens); details: 1 uM; remark: listed apart in the source
[6] = molecular target: T1, NAD-dependent protein deacetylase sirtuin-1 (Homo sapiens); details: 1 uM; remark: listed apart in the source
[7] = Drug aggregation in deuterated phosphate buffer assessed as diffusion coefficient at 100 uM by DOSY NMR method; type: physicochemical
Outline: (§2)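 DOSY at 600 MHz in deuterated phosphate buffer (50 mM, pH 8.0), using stimulated echo with bipolar gradient pulses and spoil gradients. 32 F1 increments of 32 scans, relaxation delay 1 s, acquisition 0.68 s, Δ 50 ms, δ 2.2 ms, 8192 points, 6009 Hz width. Diffusion coefficients taken from residual resonances of the compound.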

[8] = Drug aggregation in deuterated phosphate buffer assessed as diffusion coefficient at 100 uM in presence of 0.01% TX-100 by DOSY NMR method; type: physicochemical; outline: as §2
[9] = molecular target: T1, NAD-dependent protein deacetylase sirtuin-1 (Homo sapiens); experiment: Binding affinity to 25 to 100 nM N-terminal His6-tagged recombinant human SIRT1 expressed in Escherichia coli at 100 uM by 1H NMR method
[10] = Drug aggregation in deuterated phosphate buffer assessed as diffusion coefficient at 1 mM by DOSY NMR method; type: physicochemical; details: 1000 µM; outline: as §2
[11] = Drug aggregation in deuterated phosphate buffer assessed as diffusion coefficient at 100 uM in presence of 0.001% TX-100 by DOSY NMR method; type: physicochemical; outline: as §2
[12] = molecular target: T1, NAD-dependent protein deacetylase sirtuin-1 (Homo sapiens); experiment: Activation of 50 nM N-terminal His6-tagged recombinant human SIRT1 expressed in Escherichia coli at low micromolar concentration using RHKK(Ac)W-NH2 as substrate after 30 mins in presence of 0.01% TX-100 by UV detection-based HPLC method relative to control; outline: as §1
[13] = molecular target: T1, NAD-dependent protein deacetylase sirtuin-1 (Homo sapiens); experiment: Activation of 25 nM N-terminal His6-tagged recombinant human SIRT1 expressed in Escherichia coli at 100 uM using RHKK(Ac)W-NH2 as substrate after 1 hr in presence of 0.01% Tween 20 by UV detection-based HPLC method
Outline: (§3)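 Same SIRT1 HPLC deacetylation assay: 50 mM Tris-HCl/Tris pH 8.0, 200 μM NAD+, 100 μM RHKK(Ac)W-NH2, 1% DMSO. Started by enzyme addition, 37 °C. Deacetylated product separated by C18 HPLC, detected at 220 nm, and conversion computed from peak areas.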

[14] = molecular target: T1, NAD-dependent protein deacetylase sirtuin-1 (Homo sapiens); experiment: Inhibition of 8 nM N-terminal His6-tagged recombinant human SIRT1 expressed in Escherichia coli assessed as remaining activity at 100 uM using RHKK(Ac)W-NH2 as substrate by UV detection-based HPLC method relative to control; outline: as §3
[15] = molecular target: T1, NAD-dependent protein deacetylase sirtuin-1 (Homo sapiens); experiment: Inhibition of 25 nM N-terminal His6-tagged recombinant human SIRT1 expressed in Escherichia coli at 100 uM using RHKK(Ac)W-NH2 as substrate after 1 hr by UV detection-based HPLC method relative to control; outline: as §1
[16] = Drug aggregation in deuterated phosphate buffer assessed as diffusion coefficient at 100 uM in presence of 1.5 uM bovine serum albumin by DOSY NMR method; type: physicochemical; outline: as §2
[17] = molecular target: T1, NAD-dependent protein deacetylase sirtuin-1 (Homo sapiens); experiment: Activation of 8 nM N-terminal His6-tagged recombinant human SIRT1 expressed in Escherichia coli at 100 uM using RHKK(Ac)W-NH2 as substrate in presence of 0.01% TX-100 by UV detection-based HPLC method relative to control; outline: as §3
[18] = molecular target: T1, NAD-dependent protein deacetylase sirtuin-1 (Homo sapiens); experiment: Activation of 25 nM N-terminal His6-tagged recombinant human SIRT1 expressed in Escherichia coli at 100 uM using RHKK(Ac)W-NH2 as substrate after 1 hr in presence of 0.01% TX-100 by UV detection-based HPLC method
[19] = molecular target: T2, NAD-dependent protein deacetylase sirtuin-2 (Homo sapiens, UniProt Q8IXJ6); experiment: Inhibition of human recombinant GST-fused SIRT2 expressed in Escherichia coli DH5-alpha using [3H]acetic acid labeled MPSDKTIGG as substrate after overnight incubation by liquid scintillation counting method
T2 sequence (Q8IXJ6 whole entry): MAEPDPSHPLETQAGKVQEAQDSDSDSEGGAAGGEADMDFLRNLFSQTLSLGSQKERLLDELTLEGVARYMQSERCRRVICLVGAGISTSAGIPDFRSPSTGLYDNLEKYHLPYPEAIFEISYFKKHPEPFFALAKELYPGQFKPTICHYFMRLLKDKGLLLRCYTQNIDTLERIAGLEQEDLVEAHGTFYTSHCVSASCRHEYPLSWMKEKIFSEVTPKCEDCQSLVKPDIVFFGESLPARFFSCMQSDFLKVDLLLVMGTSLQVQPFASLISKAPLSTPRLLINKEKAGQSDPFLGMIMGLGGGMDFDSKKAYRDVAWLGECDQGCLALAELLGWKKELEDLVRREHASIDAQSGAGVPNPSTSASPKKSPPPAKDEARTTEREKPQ

[20] = molecular target: T3, NAD-dependent protein deacetylase sirtuin-1 (Homo sapiens, UniProt Q96EB6); experiment: Inhibition of human recombinant GST-fused SIRT1 expressed in Escherichia coli DH5-alpha using [3H]acetic acid labeled MPSDKTIGG as substrate after overnight incubation by liquid scintillation counting method
T3 sequence (Q96EB6 whole entry): T1 sequence (whole entry)

For `CC(C)=CCC[C@]1(C)[C@@H](CC=C(C)C)C[C@@]2(CC=C(C)C)C(=O)[C@]1(C(=O)C(C)C)C(=O)C(CC=C(C)C)=C2OCC(=O)O`, the inhibition [1] was “Active”, the Activity [2] was “Active” and the Activity [3] was “Active”.

In the case of `CC(C)=CCC[C@]1(C)[C@@H](CC=C(C)C)C[C@]2(CC=C(C)C)C(=O)C(CC=C(C)C)=C(O)[C@@]1(C(=O)C(C)C)C2=O`, the inhibition [1] is reported as “Active” and the Activity [3] is reported as “Active”.

With `CC1=CCC(C(=O)/N=C2\CC=C(S(=O)(=O)O)c3cc(S(=O)(=O)O)cc(S(=O)(=O)O)c32)=C/C1=N/C(=O)C1=CC=C/C(=N\C(=O)/N=C2\C=CC=C(C(=O)/N=C3/CC(C(=O)/N=C4\CC=C(S(=O)(=O)O)c5cc(S(=O)(=O)O)cc(S(=O)(=O)O)c54)=CC=C3C)C2)C1` the inhibition [4] was “Active”, the inhibition [5] was “Active” and the inhibition [6] was “Active”.

With `CC(C)=CCC[C@]1(C)[C@@H](CC=C(C)C)C[C@]2(CC=C(C)C)C(=O)[C@@]1(CC=C(C)C)C(=O)C(C(=O)c1ccc(O)c(O)c1)=C2O` [GUTTIFERONE A] the D [7] was 2.706 ×10⁻¹⁰ m2/s, the D [8] was 1.808 ×10⁻¹⁰ m2/s and the Activity [9] was “Active”. For the same compound, the D [10] was 2.246 ×10⁻¹⁰ m2/s, the D [11] was 2.298 ×10⁻¹⁰ m2/s and the Activity [12] was “Active”. For the same compound, the Activity [13] was “Active”, the Activity [14] was 1% and the inhibition [1] was “Active”. For the same compound, the inhibition [15] was 90%, the fold change (FC) [2] was 2 and the D [16] was 1.61 ×10⁻¹⁰ m2/s. The fold change (FC) [3] was 2, the Activity [17] was 158% and the Activity [18] was “Active”.

`CC(C)=CCC/C(C)=C/C[C@@H]1C[C@]2(CC=C(C)C)C(=O)[C@@](CC=C(C)C)(C(=O)C(C(=O)c3ccc(O)c(O)c3)=C2O)[C@@]1(C)CCC=C(C)C` [OBLONGIFOLIN C] gave an IC50 [19] of 22 µM and an IC50 [20] of 9 µM.
